Shown is part of a subset that was picked to be rich in hits.
bCat KO growth: beta-catenin-lacking colon tumor cell growth suppression; HCT116 beta-catenin knockout viability, CellTiter-Glo, 60 h; stronger effect = lower value; viability, % at 10 µM; 1.5% of 140,000 active;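 active means viability at or under a set limit, the compound median less 4 SD, cut at about 6% in these data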
PTEN del growth: PTEN-deleted cell growth suppression; viability, % at 10 µM; HCT116 PTEN-null viability, CellTiter-Glo, 60 h; stronger effect = lower value; 1.2% of 140,000 active;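 active means viability at or below a set limit, 4 SD under the median of all tested compounds, cut at about 3.7% in these data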;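 further: PTEN knockout HCT116 line with beta catenin targeted HCT116 as companion control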
Lung fibro prol: blocks proliferation of human lung fibroblasts; AID 719; LL 47 human lung fibroblast viability, ATP luminescence; stronger effect = lower value; viability, % at 10 µM; 1.1% of 85,000 active;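 active means viability at or below 50% in the single dose screen; inactive means viability above 50%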;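 further: compound exposure lasted 72 h before the ATP readout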
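Times – overnight cell rest, 72 h compound treatment at 37 °C · Test system – human lung fibroblast line LL 47, low passage · Amount – 1,150 cells in each well · Controls – cell-only wells, no compound · Doses – 0.1% DMSO in all compound wells · Measured by – CellTiter-Glo luminescence · Buffer or medium – IMEM plus 15% FBS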
Calb biofilm kill: kills Candida albicans biofilms | C. albicans biofilm + clotrimazole, Alamar Blue | 0.14% of 85,000 active | AID 834 | inhibition, % at 6 µM;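 active means inhibition above 20%; inactive means inhibition below 20%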;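 further: preformed 24 hr biofilms exposed to compound for 48 hr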
HUVEC prolif 384: blocks proliferation of human endothelial cells; HUVEC proliferation, CellTiter-Glo luminescence, 72 h; stronger effect = lower value; viability, % at 10 µM (by protocol); 1.1% of 86,000 active;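 active means viability at or below 30%; inactive means viability above 30%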
H69AR growth 86K: growth inhibitors of human H69AR lung tumor cells. H69AR lung tumor viability, ATP luminescence, 72 h; stronger effect = lower value. AID 598. viability, % at 10 µM. 6% of 85,000 active;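 active means viability at or below 40%; inactive means viability above 40%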;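 further: multidrug resistant small cell line overexpressing MRP-1 efflux transporter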
Numbers stand for hits; i = inactive; nt = not tested or not shown.

SMILES	bCat KO growth	PTEN del growth	Lung fibro prol	Calb biofilm kill	HUVEC prolif 384	H69AR growth 86K
CN1CCN(Cc2nc3ccccc3c(=O)n2Cc2nc(-c3ccc4ccccc4c3)cs2)CC1	0.8	0.7	nt	nt	nt	nt
Cc1ccc(N2C(=N)/C(=C3/Nc4ccccc4S3)C(c3ccccc3)C2=O)cc1 (stereo not given)	2.8	1.8	nt	nt	nt	nt
O=C(NCc1ccco1)c1ccc(Cn2c(=O)c3ccccc3n(Cc3cccc(F)c3)c2=O)cc1	i	i	i	i	i	7.7
COCc1c(C(=O)OCc2nc(N)nc(Nc3ccccc3C)n2)oc2ccccc12	i	i	nt	nt	nt	nt
CSCCOC(=O)C1=C(C)Nc2ccc(C)cc2S1	i	i	i	i	i	28.1
Cc1nn(Cc2ccccc2Cl)c2sc(C(=O)NCc3ccc4c(c3)OCO4)cc12	i	i	i	i	i	i
CN(c1ccccc1)c1ccc(/C=C/[N+](=O)[O-])cc1	4.7	3.5	nt	nt	nt	nt
CCOc1cc(CNc2ccc(O)cc2)cc(Br)c1OCc1ccccc1F	4.0	i	nt	nt	nt	nt
Cc1ccc(CNC(=O)CSc2nc3ccccc3c3nc(C)nn23)cc1	i	i	nt	nt	nt	nt
Cn1c(=O)c2c(nc(CN3CCN(Cc4ccccc4)CC3)n2Cc2ccccc2)n(C)c1=O	i	i	i	20	i	i
COc1ccc(C2CC(=O)c3c(ccc4ccccc34)N2)cc1OC (stereo not given)	i	i	nt	nt	nt	nt
Nc1ccc2nc(-c3cc(Cl)c(N)c(Cl)c3)[nH]c2c1	i	i	i	i	i	35
CN(C)CCNC(=O)/C(=C/c1ccc(-c2ccc(Cl)cc2)o1)NC(=O)c1ccccc1	0.9	0.8	nt	nt	nt	nt
Cc1cc(N(CCO)CCO)ccc1C(c1ccc(N(CCO)CCO)cc1C)c1ccccc1Cl	i	i	nt	nt	nt	nt
Cc1cc(NC(=O)c2cc(-c3ccncc3)nc3c(C)cccc23)no1	i	i	i	i	i	24
c1ccc(CN2C3=NCCN3c3ccccc32)cc1	i	i	nt	nt	nt	nt
CCOC(=O)N1CC=C2C(C#N)=C(N)C(C#N)(C#N)[C@H](c3ccc(OC(C)C)c(OCC)c3)[C@H]2C1	i	i	i	i	i	37
Cc1conc1NC(c1cccs1)c1ccc2cccnc2c1O (stereo not given)	3.5	2.6	3.1	i	23.7	19.1
Cc1cc(C)nc(-n2nc(C)cc2NC(=O)CNC(C)c2ccccc2)n1 (stereo not given)	i	i	nt	nt	nt	nt
O=C(NNC1=C(C(=O)C(F)(F)F)CCC1)c1cccc(O)c1	i	i	i	i	i	i
O=C(OC1C2CCC1C1CN(CCc3ccccc3)CC12)c1ccccc1 (stereo not given)	i	i	nt	nt	nt	nt
Oc1ccc(N=Nc2cccc(C(F)(F)F)c2)cc1C=Nc1ccc(N2CCOCC2)cc1	4.1	i	nt	nt	nt	nt
CCOC(=O)CSC1=C(C#N)C(=O)NC(c2ccc(OC)cc2)S1 (stereo not given)	i	i	i	i	i	2.2
O=C(Nc1cccnc1)c1ccc(Oc2ccccc2)cc1	i	i	11.0	i	i	i
CCCNC(=O)N1CCN(c2nc(C(C)C)c3c(c2C#N)CC(C)(C)OC3)CC1	i	i	i	i	i	i
SMILES	bCat KO growth	PTEN del growth	Lung fibro prol	Calb biofilm kill	HUVEC prolif 384	H69AR growth 86K
Cc1ccc2[nH]c3c(NCCN4CCOCC4)ncnc3c2c1	i	i	i	i	i	i
c1coc(-c2nn3c(Cn4nnc5ccccc54)nnc3s2)c1	i	i	i	i	i	nt
O=C1C2C3C=CC(C2C(=O)N1C1CCCCC1)C1C2C(=O)N(C4CCCCC4)C(=O)C2C31 (stereo not given)	i	i	nt	nt	nt	nt
Cc1ccc(CNCCC2=CCCCC2)cc1	i	i	nt	nt	nt	nt
COc1ccc(/C=N/NC(=O)COc2ccc(Cl)cc2Cl)cc1Cn1nc(C)cc1C	i	i	nt	nt	nt	nt
N#Cc1c(NC(=O)CCC(=O)O)sc2c1CCCC2	i	i	i	i	i	i
COc1cc(/C=C/C(=O)c2ccc(NS(=O)(=O)c3ccc(C)cc3)cc2)ccc1OC(F)F	4.8	2.9	nt	nt	nt	nt
Nc1ccc(-c2nc3ccc([N+](=O)[O-])cc3[nH]2)cc1	i	i	nt	nt	nt	nt
Cc1cccc2cc(CN(CC3CCCO3)S(=O)(=O)c3ccccc3)c3nnnn3c12 (stereo not given)	nt	nt	i	i	i	i
COc1ccc(/C=C/C(=O)NC(=S)NNC(=O)c2ccco2)cc1	i	i	i	i	i	31
Cc1ccccc1NC(=O)CSc1nnc(-c2ccccc2)n1-c1ccccc1	i	i	i	i	i	i
CC1=C(C(=O)Nc2ccccc2C)C(c2ccc(C)o2)C2=C(CCCC2=O)N1 (stereo not given)	i	i	i	i	i	i
CCOC(=O)Cc1cn2c(=O)cc(CSCC(=O)Nc3ccc(C)c(C)c3)nc2s1	i	i	i	i	i	i
COc1ccc(C(=O)/C=C/c2ccccc2F)c(OC(=O)c2ccc([N+](=O)[O-])cc2)c1	i	i	nt	nt	nt	nt
Cc1ccc2[nH]c3c(N4CCN(Cc5ccccc5)CC4)ncnc3c2c1	i	i	i	i	14	i
CCSC1(SCC)N=C(N)C2(C#N)C(c3ccc(F)cc3)C12C#N (stereo not given)	i	i	3.8	i	9.6	0.8
CCOc1cc(N2CCOCC2)c(OCC)cc1NC(=O)COc1ncnc2ccc(Br)cc12	i	i	42	i	i	i
CCCCCCCOC(=O)C[N+](C)(C)CCOC1CC2CCC1(C)C2(C)C (stereo not given)	1.6	1.3	nt	nt	nt	nt
Cc1cc(NC(=S)NC(=O)C2CC2)ccc1Br	i	i	nt	nt	nt	nt
Cc1cc(C)n(-c2ccc(C(=O)OCC(=O)Nc3ccc(Cl)cc3[N+](=O)[O-])cc2)n1	i	i	nt	nt	nt	nt
CC(=O)OCCCN1c2ccccc2Nc2nnc(-c3ccccc3)cc21	i	i	i	i	i	39
CCN(CC)C(=O)CSc1nc(N)c2c3c(sc2n1)CC(C)CC3 (stereo not given)	i	i	i	i	i	37
CC1CCc2c(sc3nc(C4CC4)nc(SCC(=O)NCc4ccco4)c23)C1 (stereo not given)	nt	nt	i	i	i	i
O=C(c1ccc2c(c1)OCO2)N(Cc1ccco1)C1(C(=O)NC2CCCCC2)CCCCC1	i	i	nt	nt	nt	nt
Cc1cc(=O)[nH]c(SCC(=O)O)c1C#N	i	i	i	i	i	i
SMILES	bCat KO growth	PTEN del growth	Lung fibro prol	Calb biofilm kill	HUVEC prolif 384	H69AR growth 86K
CCOC(=O)NC1(NC(C)C)Oc2ccccc2O1	i	i	i	i	i	36.1
Oc1cccc2ccc(/C=C/c3cccs3)nc12	i	3.8	14.1	i	i	12.0
O=C(NCC12CC3CC(CC(C3)C1)C2)c1cc2n(n1)C(C(F)(F)F)CC(c1ccco1)N2 (stereo not given)	i	i	i	i	i	34
Cc1ccc(C(=O)OCn2ncc(Cl)c(Cl)c2=O)cc1	1.0	1.2	nt	nt	nt	nt
CC1Cc2ccccc2N1Cc1cc(=O)n2ccsc2n1 (stereo not given)	i	i	i	i	i	i
Cc1cccc(NC(=O)CSc2nc3ccccc3c3nc(CCc4c(C)n[nH]c4C)nn23)c1	i	i	26	i	2.0	1.1
COc1cc2[nH]c3c(Cl)ncnc3c2cc1OC	i	i	nt	nt	nt	nt

Compound activity deposited in PubChem by several laboratories.
